Reference: ChEMBL document CHEMBL1141246, “Transformations of manool. tri- and tetracyclic norditerpenoids with in vitro activity against Plasmodium falciparum” (J Nat Prod, 2007)
≈ marks a conversion by molar mass, not a printed value.

How the values were obtained:
[1] = test system: Plasmodium falciparum; experiment: Antiparasitic activity against Plasmodium falciparum 3D7 after 48 hrs; assay type: functional, organism-based; details: 3D7, 48 h
Method in brief: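 P. falciparum 3D7 cultures diluted with fresh medium and erythrocytes to 2% parasitemia, 2% hematocrit. Serial compound dilutions added and plates held 48 h at 37 °C. Viability read as parasite lactate dehydrogenase activity, relative to solvent controls with 0.5% DMSO.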

[2] = Effect on erythrocyte shape in human erythrocytes assessed as echinocytes at 50 ug/mL after 48 hrs; assay type: ADME, cell-based
Method in brief: (§1)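 Fresh erythrocytes at 2% hematocrit incubated 48 h in parasite culture medium alone or with compound. Suspensions then wet-mounted under coverslips and examined at once by phase-contrast microscopy with a 100× oil objective; Giemsa-stained thin smears were also examined. Percent stomatocytes, echinocytes and knizocytes scored using shape definitions of Lim et al.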

[3] = Effect on erythrocyte shape in human erythrocytes assessed as stomatocytes at 100 ug/mL after 48 hrs; assay type: ADME, cell-based; method in brief: as §1
[4] = Hemolytic activity in human erythrocytes at 200 ug/mL after 48 hrs relative to 0.2% saponin; assay type: ADME, cell-based, Erythrocyte; details: read-out: Activity
Method in brief: (§2)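 Uninfected normal erythrocytes at 2% hematocrit incubated 48 h with compound dilutions in duplicate plates. Cells pelleted at 200g for 3 min, and hemoglobin in the supernatant read by absorbance at 405 nm. Percent hemolysis calculated against 0.2% saponin.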

[5] = Effect on erythrocyte shape in human erythrocytes assessed as echinocytes at 100 ug/mL after 48 hrs; assay type: ADME, cell-based; method in brief: as §1
[6] = Effect on erythrocyte shape in human erythrocytes assessed as stomatocytes at 50 ug/mL after 48 hrs; assay type: ADME, cell-based; method in brief: as §1
[7] = Hemolytic activity in human erythrocytes at 100 ug/mL after 48 hrs relative to 0.2% saponin; assay type: ADME, cell-based, Erythrocyte; details: read-out: Activity; method in brief: as §2
[8] = Effect on erythrocyte shape in human erythrocytes assessed as […] and stomatocytes at 100 ug/mL after 48 hrs; assay type: ADME, cell-based; method in brief: as §1

Compound	IC50 [1] [µg/mL]	Activity [2] [%]	Activity [3] [%]	Activity [5] [%]	Activity [6] [%]	Activity [8] [%]	hemolysis at 48 h, 200 ug/mL [4] [%]	hemolysis at 48 h, 100 ug/mL [7] [%]
C=C[C@@]1(C)CCC2=C(CC[C@H]3C(C)(C)[C@@H](O)CC[C@]23C)C1	7 (≈ 24.3 µM)	–	–	–	–	–	–	–
C=C[C@@]1(C)CCC2[C@@](O)(CC[C@H]3C(C)(C)[C@@H](O)CC[C@]23C)C1 (stereo partly specified)	7 (≈ 22.8 µM)	–	–	–	–	–	–	–
C=C[C@]1(C)C=C2CC[C@H]3C(C)(CO)[C@@H](O)CC[C@]3(C)[C@H]2CC1 (stereo partly specified)	7 (≈ 23 µM)	–	–	–	–	–	–	–
C=C[C@@]1(C)CCC2=C(C1)C(=O)C[C@H]1C(C)(CO)[C@@H](O)CC[C@]21C (stereo partly specified)	7 (≈ 22 µM)	–	–	–	–	–	–	–

Further lines, with some results ahead:

IC50 [1] [µg/mL]	Activity [2] [%]	Activity [3] [%]	Activity [5] [%]	Activity [6] [%]	Activity [8] [%]	Compound	hemolysis at 48 h, 200 ug/mL [4] [%]	hemolysis at 48 h, 100 ug/mL [7] [%]
5.7 (≈ 17 µM)	2	8	0	2	–	CCOC(=O)/C=C1\CC[C@H]2[C@@](O)(CC[C@H]3C(C)(C)CCC[C@@]32C)C1	17	3
3.9 (≈ 11.7 µM)	0	–	0	11	17	CCOC(=O)/C=C1/CC[C@H]2[C@@](O)(CC[C@H]3C(C)(C)CCC[C@@]32C)C1	34	9
10.6 (≈ 36.2 µM)	1	64	0	5	–	CC1(C)CCC[C@@]2(C)[C@H]1CC[C@@]1(O)C/C(=C\CO)CC[C@@H]12	102	2
19.6 (≈ 58.6 µM)	2	0	9	1	–	CCO[C@@]12CC[C@H]3[C@@](CC[C@H]4C(C)(C)CCC[C@@]43C)(C1)OC(=O)C2	0	0
10.7 (≈ 36.6 µM)	3	1	2	1	–	C=C[C@@]1(O)CC[C@H]2[C@@](O)(CC[C@H]3C(C)(C)CCC[C@@]32C)C1	0.2	0.6
13.3 (≈ 45.2 µM)	3	3	2	1	–	CC1(C)CCC[C@@]2(C)[C@H]1CC[C@@]1(O)CC(CCO)CC[C@@H]12 (stereo partly specified)	5	0
